Measurements from PubChem BioAssay.
Records with an inconclusive call do not appear. Active and inactive are the calls of the source.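 The calls were made as follows, unless noted: active = viability at or below 27.92% in each of two runs, the all-compound median minus 4 SD; inconclusive = no clear call, values can overlap the other calls; inactive = the rest.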

Legend:
[1] = S. cerevisiae growth inhibition in permissive medium (OD615), pilot counter-assay for S. cerevisiae lifespan shortening project, permissive growth control (AID 705;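 active = growth inhibition above 25% in both replicates, a cutoff set 3 SD above the mean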); conditions: OD615, 24 h, at 10 µM, stronger effect = higher value
In short: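 Material: engineered DeaD yeast; Compound: one dose 10 µM, DMSO 0.25% final; Detection: absorbance (optical density) at 615 nm; Buffer or medium: permissive raffinose/galactose medium; Timing: 24 h exposure, 30 °C.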

[2] = S. cerevisiae growth inhibition in restrictive medium, OD615, pilot screen, restrictive growth control, yeast lifespan reduction project (AID 706;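 active = growth inhibition above a set limit, 3 SD over mean compound inhibition, in both replicates, cut at about 43% in these data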;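 also: modified DeaD lifespan yeast strain shifted to restrictive glucose medium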); conditions: OD615, 48 h, at 10 µM, stronger effect = higher value
In short: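 Buffer or medium: restrictive glucose medium (CSMM-D); test system: modified S. cerevisiae; doses: single dose of 10 µM compound final, 0.25% DMSO; schedule: 48 h compound exposure at 30 °C; detection: absorbance (optical density) measured at 615 nm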

[3] = doxorubicin toxicity protection in MRP-1 cells – H69AR cells, CellTiter-Glo, duplicate, MRP-1 activator project, pilot screen (AID 807;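 active = viability increase at or above a cutoff of the median across tested compounds plus 3 SD, cut at about 8.5% in these data, passing the limit was not always enough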;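 also: compound pretreatment 18-22 h then 72 h combined with doxorubicin; 0% = doxorubicin alone and 100% = vehicle without doxorubicin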); conditions: H69AR viability with doxorubicin, CellTiter-Glo luminescence; at 10 µM; stronger effect = higher value
[4] = viability of HCT116 without oncogenic beta-catenin – human colon tumor cells, pilot screen (AID 823;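 active = cell viability at or below a set limit in both duplicate runs, the limit being the all-compound median minus 4 SD, cut at about 23% in these data, passing the limit was not always enough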;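 also: 0% = wells killed by 20 µM Hyamine and 100% = untreated DMSO cell wells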); conditions: HCT116 beta-catenin knockout viability, CellTiter-Glo, 60 h; at 10 µM; stronger effect = lower value
[5] = viability of PTEN-null HCT116 cells – cell-based, HCT116 clonal line, CellTiter-Glo, pilot screen (AID 824); conditions: HCT116 PTEN-deleted viability, 60 h, at 10 µM, stronger effect = lower value;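 also: 0% = 20 µM Hyamine control and 100% = vehicle cell control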
[6] = RAM pathway blockade in budding yeast – dse1pr::URA3 reporter, 5-FOA selection, pilot screen (AID 869;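 active = inhibition over a set limit, the all-compound mean plus 3 SD, in both replicate runs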;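 also: 0% = DMSO wells with no growth and 100% = 10 µM 1-NA-PP1 with full growth; RAM network block rescues cells from 5-FOA so hits raise OD615 growth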); conditions: S. cerevisiae dse1pr::URA3 5-FOA growth, OD615, 2 d; at 10 µM; stronger effect = higher value; strain carries analog-sensitive mutant Cbk1 kinase
[7] = RAM signaling pathway blockade in yeast – S. cerevisiae, Pdr1DBD-CYC8 efflux-inhibited sensitized strain, primary screen (AID 1298;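 active = RAM network inhibition above 8.4% in each of two replicates, 3 SD over the compound average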;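 also: 0% = DMSO untreated cells without growth and 100% = 10 µM 1-NA-PP1 full growth; higher means more yeast growth rescued from 5-FOA killing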); conditions: S. cerevisiae cbk1-as DSE1-URA3 strain, 5-FOA growth OD615, 2 d; at 50 µM; stronger effect = higher value

O=C(Nc1ccc(SC(F)F)cc1)C1=COCCO1
inactive: growth inhibition [1] -0.035% | growth inhibition [2] 10.5% | viability increase [3] 2.59% | viability [4] 93.8% | viability [5] 90.1% | inhibition [6] 1.4% | RAM network inhibition [7] 5.17%

CSc1nc(C)nc2c1c(=O)n(C)c(=O)n2C
inactive: growth inhibition [1] 9.37% | growth inhibition [2] 6.23% | viability increase [3] -1.42% | viability [4] 108% | viability [5] 94.2% | inhibition [6] 0.68% | RAM network inhibition [7] 0.26%

Cc1ccc2oc3c(c(=O)c2c1)C(c1cccc(O)c1)N(c1ccccn1)C3=O (stereo not drawn)
inactive: growth inhibition [1] -2.51% | growth inhibition [2] -0.22% | viability increase [3] -2.59% | viability [4] 79.4% | viability [5] 68.2% | inhibition [6] 1.81% | RAM network inhibition [7] 4.84%

NC(=O)c1ccsc1NC(=O)c1ccc(S(=O)(=O)N2CCCCC2)cc1
inactive: growth inhibition [1] -4.08% | growth inhibition [2] -4.94% | viability increase [3] -0.57% | viability [4] 71.9% | viability [5] 58.3% | inhibition [6] 1.47% | RAM network inhibition [7] 2.41%

Cc1cc(/C=N/n2cnnc2)c(C)n1-c1ccc(OCc2ccc(F)cc2)cc1
active: viability [4] 10.2% | viability [5] 11.8%
inactive: growth inhibition [1] -2.2% | growth inhibition [2] 32.3% | viability increase [3] -5.79% | inhibition [6] 1.71% | RAM network inhibition [7] 8.48%

COc1ccc(N(CC(=O)N2CCN(C)CC2)S(C)(=O)=O)cc1OC
inactive: growth inhibition [1] -12% | growth inhibition [2] -9.76% | viability increase [3] -0.37% | viability [4] 90.8% | viability [5] 97.5% | inhibition [6] 0.64% | RAM network inhibition [7] 6.2%

COc1ccc(C2CC(=O)C=C(NCC3CCCO3)C2)cc1 (stereo not drawn)
inactive: growth inhibition [1] -10.4% | growth inhibition [2] -1.65% | viability increase [3] -0.23% | viability [4] 96.2% | viability [5] 100% | inhibition [6] 1.43% | RAM network inhibition [7] 1.32%

COc1ccc2[nH]c(C)c(CN3CCC(C)CC3)c(=O)c2c1
inactive: growth inhibition [1] 0.03% | growth inhibition [2] -2.44% | viability increase [3] -2.02% | viability [4] 98.5% | viability [5] 90.8% | inhibition [6] 1.03% | RAM network inhibition [7] 2.42%

Cc1ccc2oc(=O)c3cnn(CC(=O)N4CCc5ccccc5C4)c3c2c1
inactive: growth inhibition [1] -10.4% | growth inhibition [2] -4.8% | viability increase [3] -0.98% | viability [4] 93.5% | viability [5] 92.1% | inhibition [6] 1.77% | RAM network inhibition [7] 3.4%

O=C(NC1CCCCC1)c1ccc(S(=O)(=O)N2CCOCC2)cc1
inactive: growth inhibition [1] -2.04% | growth inhibition [2] -2.56% | viability increase [3] 0.17% | viability [4] 104% | viability [5] 101% | inhibition [6] 0.855% | RAM network inhibition [7] -0.73%

O=C(NCCc1ccc(S(=O)(=O)N2CCCC2)cc1)c1cccs1
inactive: growth inhibition [1] 2.67% | growth inhibition [2] 7.14% | viability increase [3] -1.73% | viability [4] 93.4% | viability [5] 90.2% | inhibition [6] 0.545% | RAM network inhibition [7] 6.32%

CC(C)Sc1nc(-c2cccs2)nc2c1c(=O)n(C)c(=O)n2C
inactive: growth inhibition [1] -2.16% | growth inhibition [2] -19% | viability increase [3] -6.85% | viability [4] 77.3% | viability [5] 69.4% | inhibition [6] 1.46% | RAM network inhibition [7] 7.05%

CCNc1nc(NCC)nc(Oc2ccc(OCC)nn2)n1
inactive: growth inhibition [1] -15.2% | growth inhibition [2] -14.6% | viability increase [3] -0.87% | viability [4] 88.1% | viability [5] 92.2% | inhibition [6] 2.82% | RAM network inhibition [7] 4.95%

CC(C)Cc1cc(C(=O)Nc2cc(Cl)ccc2Cl)no1
inactive: growth inhibition [1] -14.2% | growth inhibition [2] -0.125% | viability increase [3] -2.35% | viability [4] 104% | viability [5] 98% | inhibition [6] 3.71% | RAM network inhibition [7] 1.67%

COc1ccc(C2C(C(=O)c3ccco3)=C(O)C(=O)N2Cc2cccnc2)cc1OC (stereo not drawn)
inactive: growth inhibition [1] -4.18% | growth inhibition [2] 6.84% | viability increase [3] -3.78% | viability [4] 102% | viability [5] 98.7% | inhibition [6] 0.875% | RAM network inhibition [7] 0.66%

CC(c1ccccc1)N1CC(C(=O)N2CCN(c3ccccc3)CC2)CC1=O (stereo not drawn)
inactive: growth inhibition [1] 0.43% | growth inhibition [2] 1.48% | viability increase [3] -1.1% | viability [4] 104% | viability [5] 101% | inhibition [6] 0.54% | RAM network inhibition [7] 4.4%

Cn1c(=O)oc2cc(S(=O)(=O)N3CCC(C(=O)N4CC=C(c5ccccc5)CC4)CC3)ccc21
inactive: growth inhibition [1] -0.22% | growth inhibition [2] 4.63% | viability increase [3] 0.15% | viability [4] 98.9% | viability [5] 94.8% | inhibition [6] 0.01% | RAM network inhibition [7] 6.76%

CC(=O)c1cccc(NC(=O)C2CCN(S(=O)(=O)c3ccc(F)cc3)CC2)c1
inactive: growth inhibition [1] -6.23% | growth inhibition [2] 1.16% | viability increase [3] -2.82% | viability [4] 92% | viability [5] 93.5% | inhibition [6] 3.66% | RAM network inhibition [7] 5.67%

CCOC(=O)c1sc(NC(=O)C2CC2)nc1C
inactive: growth inhibition [1] -2.83% | growth inhibition [2] 0.375% | viability increase [3] 0.91% | viability [4] 99.6% | viability [5] 95.1% | inhibition [6] 0.595% | RAM network inhibition [7] -1.46%

O=C(NC1CCCCCC1)C1CCN(C(=O)Cc2ccccc2)CC1
inactive: growth inhibition [1] -11.1% | growth inhibition [2] -9.52% | viability increase [3] -1.12% | viability [4] 101% | viability [5] 94.3% | inhibition [6] 0.785% | RAM network inhibition [7] 3.07%

C=CCSc1nnc2c(n1)OC(c1cccnc1)Nc1ccccc1-2 (stereo not drawn)
inactive: growth inhibition [1] 8.11% | growth inhibition [2] 13.7% | viability increase [3] -2.34% | viability [4] 95.5% | viability [5] 88% | inhibition [6] 1.75% | RAM network inhibition [7] 1.38%

CC(Cc1ccccc1)N/C=C1/CC(=O)NC1=O (stereo not drawn)
inactive: growth inhibition [1] -8.61% | growth inhibition [2] 0.51% | viability increase [3] -1.53% | viability [4] 97% | viability [5] 97% | inhibition [6] 1.42% | RAM network inhibition [7] 2.56%

O=C(Nc1ccccc1)C1CC=CCC1C(=O)OCC1CCCO1 (stereo not drawn)
inactive: growth inhibition [1] -9.52% | growth inhibition [2] -20.7% | viability increase [3] 0.15% | viability [4] 102% | viability [5] 102% | inhibition [6] 2.69% | RAM network inhibition [7] 0.98%

Cc1cc(Nc2ncc(Cl)cc2Cl)n(-c2ccccn2)n1
inactive: growth inhibition [1] -1.14% | growth inhibition [2] 3.23% | viability increase [3] -5.35% | viability [4] 89.3% | viability [5] 76.5% | inhibition [6] 1.93% | RAM network inhibition [7] 4.08%
